Experimental data reported in ChEMBL document CHEMBL1133571, “Extended TIP(P) analogues as precursors for labeled delta-opioid receptor ligands” (J Med Chem, 2000).
“And” between values parts separate entries of the source, which are not always exact repeats. Identical values can stand only once. Where a SMILES comes first, the peptide text is derived from it. [ ]: non-standard residue; d: D form. Tic = O=C(O)[C@@H]1Cc2ccccc2CN1

Experiments:
[1] = molecular target: Mu-type opioid receptor (Homo sapiens, UniProt P35372); experiment: Affinity towards human Opioid receptor mu 1 on CHO cell membranes using [3H]DAMGO displacement.
Chain of Mu-type opioid receptor (P35372 whole entry): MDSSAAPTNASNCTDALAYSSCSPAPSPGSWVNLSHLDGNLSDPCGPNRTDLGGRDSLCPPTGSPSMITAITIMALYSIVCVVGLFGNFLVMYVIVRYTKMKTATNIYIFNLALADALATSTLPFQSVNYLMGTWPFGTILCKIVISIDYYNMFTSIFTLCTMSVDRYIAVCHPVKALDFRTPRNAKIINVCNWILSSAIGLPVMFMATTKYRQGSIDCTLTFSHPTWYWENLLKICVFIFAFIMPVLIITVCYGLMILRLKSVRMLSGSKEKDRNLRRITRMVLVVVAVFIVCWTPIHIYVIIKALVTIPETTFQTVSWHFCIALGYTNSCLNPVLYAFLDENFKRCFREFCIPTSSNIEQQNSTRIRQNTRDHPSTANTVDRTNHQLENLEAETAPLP
Outline: (§1)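 Membranes from CHO cells stably expressing cloned δ or µ receptors. Incubated 90 min at 22 °C with peptide concentrations up to 10 µM, 3 mM Mg2+, and peptidase inhibitors (10 µM bestatin, 30 µM captopril, 50 µM L-leucyl-L-leucine). Nonspecific binding measured with 10 µM unlabeled ligand. IC50 from nonlinear regression converted to Ki by Cheng-Prusoff (KD: [3H]DPDPE 0.5 nM, δ; [3H]DAMGO 0.644 nM, µ).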

[2] = molecular target: Delta-type opioid receptor (Homo sapiens, UniProt P41143); experiment: Affinity towards human Opioid receptor delta 1 on CHO cell membranes using [3H]DPDPE displacement.; outline: as §1
Chain of Delta-type opioid receptor (P41143 whole entry): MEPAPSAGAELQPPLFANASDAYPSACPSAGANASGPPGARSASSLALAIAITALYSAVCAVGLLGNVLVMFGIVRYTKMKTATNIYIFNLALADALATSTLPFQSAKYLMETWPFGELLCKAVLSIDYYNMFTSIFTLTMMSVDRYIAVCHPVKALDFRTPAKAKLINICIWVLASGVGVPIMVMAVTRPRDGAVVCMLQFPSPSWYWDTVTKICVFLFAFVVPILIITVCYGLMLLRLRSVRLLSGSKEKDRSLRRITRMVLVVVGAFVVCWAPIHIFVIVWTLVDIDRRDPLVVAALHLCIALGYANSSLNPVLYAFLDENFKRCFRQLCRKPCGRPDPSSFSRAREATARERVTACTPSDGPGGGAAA

| SMILES | Ki [1] [nM] | Ki [2] |
| --- | --- | --- |
| NC(=O)[C@@H](CC(=O)O)NC(=O)[C@H](Cc1ccccc1)NC(=O)[C@H](Cc1ccccc1)NC(=O)[C@@H]1Cc2ccccc2CN1C(=O)[C@@H](N)Cc1ccc(O)cc1 | 3280 | 10.3 nM |
| NC(=O)C[C@@H](NC(=O)[C@H](Cc1ccccc1)NC(=O)[C@H](Cc1ccccc1)NC(=O)[C@@H]1Cc2ccccc2CN1C(=O)[C@@H](N)Cc1ccc(O)cc1)C(=O)O | 3200 | 8.1 nM |
| NC(=O)C[C@H](NC(=O)[C@H](Cc1ccccc1)NC(=O)[C@H](Cc1ccccc1)NC(=O)[C@@H]1Cc2ccccc2CN1C(=O)[C@@H](N)Cc1ccc(O)cc1)C(=O)O | > 4500 | 7.1 nM |
| NC(=O)[C@H](CC(=O)O)NC(=O)[C@H](Cc1ccccc1)NC(=O)[C@H](Cc1ccccc1)NC(=O)[C@@H]1Cc2ccccc2CN1C(=O)[C@@H](N)Cc1ccc(O)cc1 | > 4000 | 9.5 nM |
| CC(=O)NCCCC[C@H](NC(=O)[C@H](Cc1ccccc1)NC(=O)[C@@H]1Cc2ccccc2CN1C(=O)[C@@H](N)Cc1ccc(O)cc1)C(=O)O | > 4500 | 27.8 nM |
| NC(=O)CC[C@@H](NC(=O)[C@H](Cc1ccccc1)NC(=O)[C@@H]1Cc2ccccc2CN1C(=O)[C@@H](N)Cc1ccc(O)cc1)C(=O)O | > 4500 | 5 nM |
| NC(=O)CC[C@H](NC(=O)[C@H](Cc1ccccc1)NC(=O)[C@H](Cc1ccccc1)NC(=O)[C@@H]1Cc2ccccc2CN1C(=O)[C@@H](N)Cc1ccc(O)cc1)C(=O)O | > 4500 | 9.7 nM |
| NC(=O)[C@@H](CCC(=O)O)NC(=O)[C@H](Cc1ccccc1)NC(=O)[C@@H]1Cc2ccccc2CN1C(=O)[C@@H](N)Cc1ccc(O)cc1 | > 4500 | 34.9 nM |
| NC(=O)CC[C@H](NC(=O)[C@H](Cc1ccccc1)NC(=O)[C@@H]1Cc2ccccc2CN1C(=O)[C@@H](N)Cc1ccc(O)cc1)C(=O)O | > 4500 | 37.7 nM |
| NC(=O)[C@H](CCC(=O)O)NC(=O)[C@H](Cc1ccccc1)NC(=O)[C@H](Cc1ccccc1)NC(=O)[C@@H]1Cc2ccccc2CN1C(=O)[C@@H](N)Cc1ccc(O)cc1 | > 4500 | 9.9 nM |
| NC(=O)[C@@H](CCC(=O)O)NC(=O)[C@H](Cc1ccccc1)NC(=O)[C@H](Cc1ccccc1)NC(=O)[C@@H]1Cc2ccccc2CN1C(=O)[C@@H](N)Cc1ccc(O)cc1 | 1950 | 7.8 nM |
| NC(=O)[C@@H](CC(=O)O)NC(=O)[C@H](Cc1ccccc1)NC(=O)[C@@H]1Cc2ccccc2CN1C(=O)[C@@H](N)Cc1ccc(O)cc1 | > 4500 | 69 nM |
| NC(=O)C[C@H](NC(=O)[C@H](Cc1ccccc1)NC(=O)[C@@H]1Cc2ccccc2CN1C(=O)[C@@H](N)Cc1ccc(O)cc1)C(=O)O | > 4500 | 61.1 nM |
| CC(=O)NCCCC[C@@H](NC(=O)[C@H](Cc1ccccc1)NC(=O)[C@@H]1Cc2ccccc2CN1C(=O)[C@@H](N)Cc1ccc(O)cc1)C(=O)O | > 4500 | 21.6 nM |
| NC(=O)CC[C@@H](NC(=O)[C@H](Cc1ccccc1)NC(=O)[C@H](Cc1ccccc1)NC(=O)[C@@H]1Cc2ccccc2CN1C(=O)[C@@H](N)Cc1ccc(O)cc1)C(=O)O | > 4500 | 5.1 nM |
| NC(=O)[C@H](CC(=O)O)NC(=O)[C@H](Cc1ccccc1)NC(=O)[C@@H]1Cc2ccccc2CN1C(=O)[C@@H](N)Cc1ccc(O)cc1 | > 4500 | 21.4 nM |
| NC(=O)[C@H](CCC(=O)O)NC(=O)[C@H](Cc1ccccc1)NC(=O)[C@@H]1Cc2ccccc2CN1C(=O)[C@@H](N)Cc1ccc(O)cc1 | 4500 | 19.9 nM |
| NC(=O)C[C@@H](NC(=O)[C@H](Cc1ccccc1)NC(=O)[C@@H]1Cc2ccccc2CN1C(=O)[C@@H](N)Cc1ccc(O)cc1)C(=O)O | > 4500 | 13.7 nM |
| CC(=O)NCCCC[C@@H](NC(=O)[C@H](Cc1ccccc1)NC(=O)[C@H](Cc1ccccc1)NC(=O)[C@@H]1Cc2ccccc2CN1C(=O)[C@@H](N)Cc1ccc(O)cc1)C(=O)O | > 4500 | 16.3 nM and 21.5 nM |
| N[C@@H](Cc1ccc(O)cc1)C(=O)N1Cc2ccccc2C[C@H]1C(=O)N[C@@H](Cc1ccccc1)C(=O)O (H-Tyr-[Tic]-Phe-OH) | > 4500 | 148 nM |
| N[C@@H](Cc1ccc(O)cc1)C(=O)N1Cc2ccccc2C[C@H]1C(=O)N[C@@H](Cc1ccccc1)C(=O)N[C@@H](Cc1ccccc1)C(=O)O (H-Y[Tic]FF-OH) | > 4500 | 6.1 nM and 1.22 nM |
